Measurements reported in ChEMBL document CHEMBL1144198, “Nucleosides and oligonucleotides containing 1,2,3-triazole residues with nucleobase tethers: synthesis via the azide-alkyne 'click' reaction” (Bioorg Med Chem, 2008).

Assays:
West Nile virus = assay: Antiviral activity against WNV infected in BHK21 cells assessed as inhibition of virus-induced cytopathic effect at 15 uM; type: functional; details: BHK-21
In short: (§1)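 Single test concentration 15 µM of drug in acutely infected BHK cells; inhibition of virus-induced cytopathogenicity read by CPE assay, reported as % inhibition.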

Hepatitis C virus = assay: Antiviral activity against HCV assessed at 15 uM by ELISA; type: functional, Hepacivirus hominis
In short: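 HCV replicon replication in GS4.1 cells, read by ELISA-based replicon assay at a single test concentration of 15 µM of drug; reported as % inhibition.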

[1] = Cytotoxicity against DENV infected BHK21 cells at 15 uM; type: cell-based, Mesocricetus auratus; details: hamster, bhk-21, 15 µM
In short: (§2)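 Cellular toxicity measured at a single test concentration of 15 µM of drug in BHK cells run alongside the flavivirus CPE assays; reported as % toxicity.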

[2] = Cytotoxicity against YFV infected BHK21 cells at 15 uM; type: cell-based, Mesocricetus auratus; details: hamster, bhk-21, 15 µM
Yellow fever virus = assay: Antiviral activity against YFV infected in BHK21 cells assessed as inhibition of virus-induced cytopathic effect at 15 uM; type: functional; details: BHK-21
dengue virus type 2 = assay: Antiviral activity against DENV infected in BHK21 cells assessed as inhibition of virus-induced cytopathic effect at 15 uM; type: functional; details: BHK-21; in short: as §1
[3] = Cytotoxicity against human GS4.1 cells at 15 uM; type: cell-based
In short: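 Cellular toxicity of drug at a single test concentration of 15 µM in GS4.1 (HCV replicon) cells; reported as % toxicity.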

[4] = Cytotoxicity against WNV infected BHK21 cells at 15 uM; type: cell-based, Mesocricetus auratus; details: hamster, bhk-21, 15 µM; in short: as §2

| Structure (SMILES) | inhibition at 15 µM (West Nile virus) | inhibition at 15 µM (Hepatitis C virus) | Activity [1] | Activity [2] | inhibition at 15 µM (Yellow fever virus) | inhibition at 15 µM (dengue virus type 2) | Activity [3] | Activity [4] |
| --- | --- | --- | --- | --- | --- | --- | --- | --- |
| C#CCn1ccc(=O)[nH]c1=O | -4.57% | 12.1% | 2.76% | 0.08% | -11.3% | -4.6% | -8.85% | 2.76% |
| C#CCn1ccc2c(Cl)ncnc21 | 3.81% | 69.2% | -9.83% | -19.45% | -0.25% | -0.85% | 1.84% | -9.83% |
| Cc1ccc(C(=O)OC[C@H]2O[C@@H](n3cc(Cn4ccc5c(Cl)nc(N)nc54)nn3)C[C@@H]2OC(=O)c2ccc(C)cc2)cc1 | -1.44% | 32.1% | 0.17% |  |  | -2.39% | 6.49% | 0.17% |
| Nc1ncnc2c1ccn2Cc1cn([C@H]2C[C@H](O)[C@@H](CO)O2)nn1 | 2.42% | -3.8% | 3.14% | 4.48% | 11% | 3.43% | -3.79% | 3.14% |
| C#CCn1cnc2c(N)ncnc21 | -1.77% | 2.99% | 3.8% | -7.46% | -2.81% | -3.4% | -10.4% | 3.8% |
| Nc1ccn(Cc2cn([C@H]3C[C@H](O)[C@@H](CO)O3)nn2)c(=O)n1 | 0.24% | 10.1% | 9.41% | -4.62% | 7.89% | 0.95% | -5.59% | 9.41% |
| O=c1ccn(Cc2cn([C@H]3C[C@H](O)[C@@H](CO)O3)nn2)c(=O)[nH]1 | -2.67% | 0.04% | 9.5% | -4.57% | 4.59% | 0.75% | -5.59% | 9.5% |
| Cc1ccc(C(=O)OC[C@H]2O[C@@H](n3cc(Cn4ccc(N)nc4=O)nn3)C[C@@H]2OC(=O)c2ccc(C)cc2)cc1 | -3.67% | 15.6% | 4.08% |  |  | -2.26% | -8.12% | 4.08% |
| Nc1nc(Cl)c2ccn(Cc3cn([C@H]4C[C@H](O)[C@@H](CO)O4)nn3)c2n1 | 5.71% | 2.93% | 1.3% | 8.55% | 13.3% | 2.49% | -3.3% | 1.3% |
| O=C(Nc1ncnc2c1ncn2Cc1cn([C@H]2C[C@H](O)[C@@H](CO)O2)nn1)c1ccccc1 | -1.16% | 9.02% | 5.54% | -2.91% | 8.76% | 1.02% | -3.55% | 5.54% |
| Cc1ccc(C(=O)OC[C@H]2O[C@@H](n3cc(Cn4ccc5c(Cl)ncnc54)nn3)C[C@@H]2OC(=O)c2ccc(C)cc2)cc1 | -2.95% | 49.2% | 0.31% |  |  | -1.05% | 20.77% | 0.31% |
| Nc1ncnc2c1ncn2Cc1cn([C@H]2C[C@H](O)[C@@H](CO)O2)nn1 | -0.43% | 7.54% | 7.85% | -2.12% | 8.36% | 1.02% | -0.61% | 7.85% |
| Cc1ccc(C(=O)OC[C@H]2O[C@@H](n3cc(Cn4ccc(=O)[nH]c4=O)nn3)C[C@@H]2OC(=O)c2ccc(C)cc2)cc1 | -2.84% | 11.3% | 3.37% |  |  | 0.82% | -4.12% | 3.37% |
| OC[C@H]1O[C@@H](n2cc(Cn3cnc4c3ncn3ccnc43)nn2)C[C@@H]1O | -2.44% | 6.07% | -2.95% | -11.67% | 4.39% | 2.23% | -2.24% | -2.95% |
